# Results reported in ChEMBL document CHEMBL4330098, “Identification of peptidomimetics as novel chemical probes modulating fibroblast growth factor 14 (FGF14) and voltage-gated sodium channel 1.6 (Nav1.6) protein-protein interactions” (Bioorg Med Chem Lett, 2019).
# Calls of active or inactive are those of the source. The calls are words filed in the database; no cut-off is given here. Residues, ends and D or L forms follow the SMILES beside them. *: point of attachment. Fmoc = O=C(OCC1c2ccccc2-c2ccccc21)*; Cbz = O=C(OCc1ccccc1)*; Boc = CC(C)(C)OC(=O)*; Bz = O=C(c1ccccc1)*
# Legend:
# Format in all cases: cell-based
# [1] = target: Luciferin 4-monooxygenase (Photinus pyralis) (UniProt P08659); test: Effect on firefly luciferase activity expressed in HEK293 cells at 50 uM by luminescence assay
# Sequence of Luciferin 4-monooxygenase (Photinus pyralis) (P08659 whole entry): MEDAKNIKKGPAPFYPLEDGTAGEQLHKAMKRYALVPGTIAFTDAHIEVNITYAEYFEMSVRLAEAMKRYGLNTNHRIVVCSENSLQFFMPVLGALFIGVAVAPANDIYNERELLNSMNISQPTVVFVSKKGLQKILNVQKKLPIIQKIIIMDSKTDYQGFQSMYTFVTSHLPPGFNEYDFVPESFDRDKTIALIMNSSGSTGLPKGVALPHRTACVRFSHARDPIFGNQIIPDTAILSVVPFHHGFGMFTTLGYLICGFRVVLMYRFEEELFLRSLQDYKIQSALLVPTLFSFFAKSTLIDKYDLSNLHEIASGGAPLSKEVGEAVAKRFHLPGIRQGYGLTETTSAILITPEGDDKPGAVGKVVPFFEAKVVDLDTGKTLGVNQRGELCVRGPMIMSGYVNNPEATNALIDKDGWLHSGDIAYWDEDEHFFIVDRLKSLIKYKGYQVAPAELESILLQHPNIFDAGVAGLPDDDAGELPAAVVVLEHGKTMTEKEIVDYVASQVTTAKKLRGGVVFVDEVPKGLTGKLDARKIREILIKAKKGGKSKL
# Method in brief: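 HEK293 cells transiently transfected with full-length Photinus (firefly) luciferase. Compounds dissolved in DMSO and diluted in medium to 50 μM final in 0.5% DMSO. Luminescence expressed as % of maximal, relative to 0.5% DMSO vehicle.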
# [2] = target: T1, Fibroblast growth factor 14/SCN8A (Homo sapiens) (UniProt Q9UQD0+Q92915); test: Inhibition of Cluc-FGF14 (unknown origin)/CD4-Nav1.6-Nluc (unknown origin) protein-protein interaction using FGF14/NAV1.6 using HEK293 cells expressing FGF14/Nav1.6 by split luciferase complementation assay
# T1 sequence (Q92915 whole entry, looked up): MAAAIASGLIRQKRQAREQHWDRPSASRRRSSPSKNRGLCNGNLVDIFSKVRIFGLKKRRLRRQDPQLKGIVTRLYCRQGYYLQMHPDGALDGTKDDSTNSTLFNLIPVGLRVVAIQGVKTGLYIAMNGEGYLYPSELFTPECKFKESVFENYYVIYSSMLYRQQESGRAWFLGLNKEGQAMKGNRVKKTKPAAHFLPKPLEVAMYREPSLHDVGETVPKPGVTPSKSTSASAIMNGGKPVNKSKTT
# T1 sequence (Q9UQD0 whole entry, looked up): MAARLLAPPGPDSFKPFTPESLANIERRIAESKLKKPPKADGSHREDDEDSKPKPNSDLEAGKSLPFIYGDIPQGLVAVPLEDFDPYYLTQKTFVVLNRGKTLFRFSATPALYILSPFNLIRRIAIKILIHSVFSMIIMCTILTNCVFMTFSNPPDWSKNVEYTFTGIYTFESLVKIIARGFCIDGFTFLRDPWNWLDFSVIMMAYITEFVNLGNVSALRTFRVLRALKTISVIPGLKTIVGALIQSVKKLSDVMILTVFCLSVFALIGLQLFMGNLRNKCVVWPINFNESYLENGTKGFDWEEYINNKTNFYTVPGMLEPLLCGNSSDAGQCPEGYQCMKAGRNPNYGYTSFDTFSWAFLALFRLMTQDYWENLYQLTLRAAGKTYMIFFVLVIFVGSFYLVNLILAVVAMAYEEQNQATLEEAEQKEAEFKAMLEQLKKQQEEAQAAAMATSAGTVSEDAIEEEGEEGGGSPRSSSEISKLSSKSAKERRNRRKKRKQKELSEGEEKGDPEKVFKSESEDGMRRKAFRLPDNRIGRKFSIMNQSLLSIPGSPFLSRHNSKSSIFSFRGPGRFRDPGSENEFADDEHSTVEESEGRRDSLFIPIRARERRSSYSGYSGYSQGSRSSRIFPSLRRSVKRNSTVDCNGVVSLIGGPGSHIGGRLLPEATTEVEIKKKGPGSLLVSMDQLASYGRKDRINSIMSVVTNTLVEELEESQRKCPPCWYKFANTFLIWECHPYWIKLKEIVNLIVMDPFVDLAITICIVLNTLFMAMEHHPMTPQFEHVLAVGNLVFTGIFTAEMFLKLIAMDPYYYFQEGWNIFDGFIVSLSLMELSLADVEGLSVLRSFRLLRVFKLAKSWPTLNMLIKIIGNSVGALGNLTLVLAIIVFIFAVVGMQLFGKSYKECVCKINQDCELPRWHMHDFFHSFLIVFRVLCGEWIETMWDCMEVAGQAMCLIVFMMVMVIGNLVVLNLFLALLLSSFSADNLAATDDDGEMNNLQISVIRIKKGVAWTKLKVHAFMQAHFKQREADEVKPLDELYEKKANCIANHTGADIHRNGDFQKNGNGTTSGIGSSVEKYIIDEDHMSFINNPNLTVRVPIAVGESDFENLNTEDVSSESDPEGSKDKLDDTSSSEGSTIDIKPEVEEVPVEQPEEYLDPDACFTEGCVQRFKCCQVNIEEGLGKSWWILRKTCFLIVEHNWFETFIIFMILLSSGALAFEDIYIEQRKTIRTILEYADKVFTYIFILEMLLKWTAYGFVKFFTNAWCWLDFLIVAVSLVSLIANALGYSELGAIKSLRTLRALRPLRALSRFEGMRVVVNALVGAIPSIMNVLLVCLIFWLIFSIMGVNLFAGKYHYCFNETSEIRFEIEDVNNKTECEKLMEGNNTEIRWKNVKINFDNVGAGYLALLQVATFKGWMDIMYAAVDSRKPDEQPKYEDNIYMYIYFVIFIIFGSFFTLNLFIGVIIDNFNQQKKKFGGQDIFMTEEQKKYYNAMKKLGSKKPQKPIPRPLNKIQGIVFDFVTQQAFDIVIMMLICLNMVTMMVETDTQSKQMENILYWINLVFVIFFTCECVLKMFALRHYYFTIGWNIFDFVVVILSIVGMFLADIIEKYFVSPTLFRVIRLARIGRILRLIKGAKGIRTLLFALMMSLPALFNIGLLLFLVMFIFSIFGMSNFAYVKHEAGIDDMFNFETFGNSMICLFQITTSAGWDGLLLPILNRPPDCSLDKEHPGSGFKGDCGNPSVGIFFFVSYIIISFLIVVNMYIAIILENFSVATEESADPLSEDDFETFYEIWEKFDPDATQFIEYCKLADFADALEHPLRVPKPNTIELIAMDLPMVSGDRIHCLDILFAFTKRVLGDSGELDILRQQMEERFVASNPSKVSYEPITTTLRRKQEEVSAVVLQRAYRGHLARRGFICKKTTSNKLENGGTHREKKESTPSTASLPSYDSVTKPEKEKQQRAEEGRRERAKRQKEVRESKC
# Method in brief: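 Split-luciferase complementation in HEK293 cells expressing Cluc-FGF14 and CD4-Nav1.6-Nluc. Five-point dose response at 1, 10, 25, 50 and 100 μM.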
# [3] = test system: HEK293; test: Cytotoxicity against HEK293 cells assessed as reduction in cell viability at 50 uM by LDH release assay; conditions: human, hek293, 50 µM
# Method in brief: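 LDH release cytotoxicity assay in HEK293 cells, compounds given at 50 μM final. Read-out is % cytotoxicity. Data are mean ± S.E.M.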
# [4] = target: Sodium channel protein type 8 subunit alpha (Homo sapiens) (UniProt Q9UQD0); test: Inhibition of Nav1.6 (unknown origin) expressed in HEK293 cells assessed as activation constant at 10 uM after 1 hr at -70 mV holding potential by whole cell patch clamp method (reference value: 3.4 +/- 0.2 mV)
# Sequence of Sodium channel protein type 8 subunit alpha (Homo sapiens) (Q9UQD0 whole entry, looked up): as above
# [5] = target: Sodium channel protein type 8 subunit alpha (Homo sapiens) (UniProt Q9UQD0); test: Inhibition of Nav1.6 (unknown origin) expressed in HEK293 cells assessed as V1/2 of steady-state of inactivation at 10 uM after 1 hr at -70 mV holding potential by whole cell patch clamp method (reference value: […])
# [6] = target: Sodium channel protein type 8 subunit alpha (Homo sapiens) (UniProt Q9UQD0); test: Inhibition of Nav1.6 (unknown origin) expressed in HEK293 cells assessed as inactivation time constant at 10 uM after 1 hr at -70 mV holding potential by whole cell patch clamp method (reference value: 2.04 +/- 0.3 milliseconds)
# [7] = target: T1, Fibroblast growth factor 14/SCN8A (Homo sapiens); test: Modulation of Cluc-FGF14 (unknown origin)/CD4-Nav1.6-Nluc (unknown origin) protein-protein interaction using FGF14/NAV1.6 using HEK293 cells expressing FGF14/Nav1.6 assessed as luminescent response at 50 uM by split luciferase complementation assay relative to control
# Method in brief: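 Split-luciferase complementation in HEK293 cells co-transfected with Cluc-FGF14 and CD4-Nav1.6-Nluc plasmids. Compounds in DMSO, diluted in medium to 50 μM final, 0.5% DMSO. Luminescence reported as % maximal vs 0.5% DMSO vehicle.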
Structure (SMILES),Activity [1],inhibition [2],Activity [3],Kact [4],V1/2 [5],TIME [6],Activity [7]
COC(=O)[C@H](CCCCNC(=O)OCC1c2ccccc2-c2ccccc21)NC(=O)[C@@H]1CCCN1C(=O)[C@H](CC(C)C)NC(=O)[C@H](Cc1ccccc1)NC(C)=O (Ac-FLPK(Fmoc)-OMe),inactive,Dose-dependent effect,Non-Toxic,3.9 mV,-57.7 mV,5.69e-07 h,
CC(=O)N1CCC[C@H]1C(=O)N[C@@H](CC(C)C)C(=O)N[C@@H](CCCCNC(=O)OC(C)(C)C)C(N)=O (Ac-Pro-Leu-Lys(Boc)-NH2),inactive,,,,,,
CC(C)C[C@H](NC(=O)[C@H](Cc1ccccc1)NC(=O)c1ccccc1)C(=O)N1CCC[C@H]1C(=O)N[C@@H](CCCCNC(=O)OC(C)(C)C)C(N)=O (Bz-FLPK(Boc)-NH2),inactive,Dose-dependent effect,Non-Toxic,,,,
CC(C)C[C@H](NC(=O)[C@H](Cc1ccccc1)NC(=O)OCc1ccccc1)C(=O)N1CCC[C@H]1C(=O)N[C@@H](CCCCNC(=O)OC(C)(C)C)C(N)=O (Cbz-FLPK(Boc)-NH2),inactive,,,,,,
COC(=O)[C@H](CCCCNC(=O)OCC1c2ccccc2-c2ccccc21)NC(=O)[C@@H]1CCCN1C(=O)[C@H](CC(C)C)NC(=O)[C@@H](N)Cc1ccccc1 (H-FLPK(Fmoc)-OMe),inactive,,,,,,124%
CC(C)C[C@H](N)C(=O)N1CCC[C@H]1C(=O)N[C@@H](CCCCN)C(N)=O (H-Leu-Pro-Lys-NH2),inactive,,Non-Toxic,,,,142%
